Assay results as given in ChEMBL document CHEMBL4049424, “Hydroxypyridinone and 5-Aminolaevulinic Acid Conjugates for Photodynamic Therapy” (J Med Chem, 2017).

How the values were obtained:
[1] = test system: KB; assay: Phototoxicity in human KB cells assessed as reduction in cell viability preincubated for 4 hrs followed by irradiation with blue light at 2.5 J/cm2 and subsequent incubation for 18 hrs measured after 24 hrs post treatment by MTT assay; type: functional; details: for CC50: light or radiation study, read-out: LD50 (the source's name)
Procedure, shortened: (§1)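 Cells seeded ~5 × 10^4 per well, grown 48 h, washed with PBS, then 4 h with compound (five concentrations within 1–100 μM, triplicate, three untreated control wells per plate). Irradiated with blue light, peak ~420 nm, 2.5 J/cm². Medium replaced, cells kept a further 18 h. MTT read at A570 24 h after treatment; survival expressed as percentage of control. LD50 taken from two sets of experiments.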

[2] = test system: KB; assay: Dark toxicity against human KB cells at 200 uM preincubated for 4 hrs followed by compound washout measured after 24 hrs by MTT assay; type: cell-based
Procedure, shortened: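 Dark toxicity in KB cells: 200 μM compound for 4 h with no light, removed, cells kept 24 h. Viability by MTT (2 h, A570 after DMSO solubilisation), given as % of untreated controls. Triplicate.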

[3] = test system: MCF7R; assay: Phototoxicity in human doxorubicin resistant MCF7/R cells assessed as reduction in cell viability preincubated for 4 hrs followed by irradiation with blue light at 2.5 J/cm2 and subsequent incubation for 18 hrs measured after 24 hrs post treatment by MTT assay; type: functional; details: for CC50: light or radiation study, read-out: LD50 (the source's name); procedure, shortened: as §1
[4] = Drug metabolism in human doxorubicin resistant MCF7/R cells assessed as formation of protoporphyrin 9 at 1 to 100 uM after 6 hrs by fluorescence spectrometer; type: ADME, cell-based; details: mcf7r
Procedure, shortened: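 Cells seeded ~5 × 10^4 per well and grown 48 h, washed with PBS. Then 6 h at 37 °C with 1–100 μM prodrug in serum-free medium. PpIX fluorescence read with excitation 405 nm and emission 635 nm (scan 600–750 nm, 515 nm long-pass filter). Values are mean intensity in arbitrary units after subtracting no-prodrug control wells. Triplicate.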

[5] = test system: KB; assay: Dark toxicity against human KB cells assessed as cell survival at 100 uM after 24 hrs by MTT assay; type: cell-based
[6] = test system: MCF7; assay: Phototoxicity in human MCF7 cells assessed as reduction in cell viability preincubated for 4 hrs followed by irradiation with blue light at 2.5 J/cm2 and subsequent incubation for 18 hrs measured after 24 hrs post treatment by MTT assay; type: functional; details: for CC50: MCF7, light or radiation study, read-out: LD50 (the source's name); procedure, shortened: as §1
[7] = Dark toxicity against human KB cells assessed as cell survival at 100 uM after 4 hrs by MTT assay; type: cell-based; details: read-out: Survival
Procedure, shortened: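 Cells seeded ~5 × 10^4 per well, grown 48 h, washed with PBS, then exposed to compound in medium for 4 h without irradiation. Incubation then continued for 24 h after prodrug removal. Viability by MTT (1 mg/mL, 2 h), formazan dissolved in DMSO, A570, expressed as percentage of untreated control wells on the same plate. Triplicate.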

[8] = test system: KB; assay: Dark toxicity against human KB cells preincubated for 4 hrs followed by compound washout measured after 24 hrs by MTT assay; type: cell-based
Procedure, shortened: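 KB cells seeded ~5×10^4/well, grown 48 h, PBS-washed, then exposed to compound for 4 h without irradiation. Medium replaced and cells kept a further ~24 h. Survival by MTT (1 mg/mL in EMEM, 2 h), formazan dissolved in DMSO, A570, expressed as % of untreated control wells. Triplicate wells.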

[9] = Drug metabolism in human MCF7 cells assessed as formation of protoporphyrin 9 preincubated for 2 hrs followed by compound washout measured after 24 hrs by HPLC-based fluorescence analysis; type: ADME, cell-based; details: mcf7, 24 h
Procedure, shortened: (§2)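 Cells given ALA or conjugate for 2 h at 37 °C, then fresh medium without compound. At 24 h, lysed in CelLytic (15 min, room temperature), scraped and spun 1800g for 10 min. Supernatant PpIX read by fluorescence at 405/635 nm and normalised per mg protein (BCA). Untreated blanks subtracted.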

[10] = Drug metabolism in human doxorubicin resistant MCF7/R cells assessed as formation of protoporphyrin 9 at 100 uM after 6 hrs by fluorescence spectrometer; type: ADME, cell-based; details: mcf7r
Procedure, shortened: (§3)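 MCF-7R monolayers exposed 6 h at 37 °C to ALA, conjugates or ALA hexyl/octyl esters at 1–100 μM in serum-free medium. PpIX emission at 635 nm (405 nm excitation; spectra 600–750 nm) read in wells. Untreated controls subtracted; mean of triplicates in arbitrary units.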

[11] = Drug metabolism in human MCF7 cells assessed as formation of protoporphyrin 9 at 50 uM after 6 hrs by fluorescence spectrometer; type: ADME, cell-based; details: mcf7, 6 h
Procedure, shortened: (§4)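 MCF-7 or MCF-7R cells incubated 6 h at 37 °C with 50 μM conjugate, or with 50 μM ALA and HPO as a 1:1 mixture, in serum-free medium. PpIX fluorescence read in wells at 405/635 nm, untreated-well values subtracted, triplicate.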

[12] = test system: KB; assay: Phototoxicity in human KB cells assessed as cell survival at 10 uM preincubated for 4 hrs followed by irradiation with blue light at 2.5 J/cm2 and subsequent incubation for 18 hrs measured after 24 hrs post treatment by MTT assay relative to control; type: functional; details: light or radiation study, read-out: Survival; procedure, shortened: as §1
[13] = Drug metabolism in human doxorubicin resistant MCF7/R cells assessed as formation of protoporphyrin 9 after 6 hrs by fluorescence spectrometer; type: ADME, cell-based; details: mcf7r; procedure, shortened: as §3
[14] = Drug metabolism in human doxorubicin resistant MCF7/R cells assessed as formation of protoporphyrin 9 at 50 uM after 6 hrs by fluorescence spectrometer; type: ADME, cell-based; details: mcf7r; procedure, shortened: as §4
[15] = Drug metabolism in human KB cells assessed as formation of protoporphyrin 9 at 100 uM after 6 to 24 hrs by fluorescence spectrometer; type: ADME, cell-based
Procedure, shortened: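 Time course in KB cells at 37 °C after 100 μM conjugate, ALA, or 1:1 ALA + HPO mixture in serum-free medium. Well PpIX fluorescence read at 405 nm excitation / 635 nm emission, control autofluorescence subtracted, triplicate means.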

[16] = Drug metabolism in human doxorubicin resistant MCF7/R cells assessed as formation of protoporphyrin 9 preincubated for 2 hrs followed by compound washout measured after 24 hrs by HPLC-based fluorescence analysis; type: ADME, cell-based; details: mcf7r; procedure, shortened: as §2
[17] = Drug metabolism in human KB cells assessed as formation of protoporphyrin 9 at 50 uM after 2 to 24 hrs by fluorescence spectrometer; type: ADME, cell-based
Procedure, shortened: (§5)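 KB monolayers (48 h after seeding ~5×10^4/well) washed, then given prodrug or ALA at 50 μM in serum-free medium at 37 °C. PpIX fluorescence read in wells at 2, 4, 6 and 24 h, excitation 405 nm, emission 635 nm. Untreated wells subtracted for autofluorescence; mean intensity in arbitrary units, triplicate.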

[18] = Drug metabolism in human KB cells assessed as formation of protoporphyrin 9 preincubated for 2 hrs followed by compound washout measured after 24 hrs by HPLC-based fluorescence analysis; type: ADME, cell-based; procedure, shortened: as §2
[19] = Drug metabolism in human KB cells assessed as formation of protoporphyrin 9 at 50 uM after 24 hrs by fluorescence spectrometer relative to ALA; type: ADME, cell-based; procedure, shortened: as §5
[20] = Drug metabolism in human KB cells assessed as protoporphyrin 9 formation at 500 uM preincubated for 1 hr at 4 degC followed by compound washout and subsequent incubation for 4 hrs at 37 degC by fluorescence spectrometer; type: ADME, cell-based
Procedure, shortened: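 KB cells exposed 1 h to 500 μM prodrug in clear medium at either 4 °C or 37 °C, plates foil-wrapped. Compound then removed, PBS rinse, fresh medium, both plates 4 h at 37 °C. PpIX read in wells at 405/635 nm after subtracting untreated wells.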

[21] = Prodrug conversion in human doxorubicin resistant MCF7/R cells assessed as accumulation of ALA at 100 uM after 2 hrs by HPLC-based fluorescence analysis relative to ALA; type: ADME, cell-based; details: mcf7r
Procedure, shortened: (§6)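 KB or MCF-7R cells incubated 2 h with 100 μM ALA or conjugate, then extracted with CelLytic. Lysate ALA derivatised with acetylacetone/ethanol/water (15/45/40) plus 10% formaldehyde at 100 °C for 10 min. Analysed by C18 HPLC with fluorescence detection (excitation 370 nm, emission 460 nm) against spiked-lysate calibration. Normalised per mg protein.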

[22] = Prodrug conversion in human KB cells assessed as accumulation of ALA at 100 uM after 2 hrs by HPLC-based fluorescence analysis relative to ALA; type: ADME, cell-based; procedure, shortened: as §6
[23] = Drug metabolism in human doxorubicin resistant MCF7/R cells assessed as formation of protoporphyrin 9 at 1 to 100 uM after 6 hrs by fluorescence spectrometer relative to ALA; type: ADME, cell-based; details: mcf7r; procedure, shortened: as §3

| SMILES | Activity [1] | CC50 [1] [µM] | Activity [2] | Activity [3] | CC50 [3] [µM] | Activity [5] | Activity [6] | CC50 [6] [µM] | Drug metabolism [9] | Drug metabolism [11] | viability at 10 µM [12] [%] | Drug metabolism [13] | Drug metabolism [14] | Drug metabolism [15] | Flu intensity [4] [a.u.] | Drug metabolism [16] | Drug metabolism [17] | Drug metabolism [18] | fold change (FC) [19] | Drug metabolism [20] | also measured |
| --- | --- | --- | --- | --- | --- | --- | --- | --- | --- | --- | --- | --- | --- | --- | --- | --- | --- | --- | --- | --- | --- |
| CNC(=O)c1c(O)c(=O)ccn1CCCCCCOC(=O)CCC(=O)CN.Cl | Dose-dependent effect | 108 | Non-Toxic | Dose-dependent effect | 104 | Non-Toxic | Dose-dependent effect | 113 | – | – | – | – | – | – | – | – | – | – | – | – | Drug metabolism [4]: Metabolite_Notdetected |
| CCCCCCCCOC(=O)CCC(=O)CN | – | – | – | – | – | – | – | – | – | – | – | – | – | – | – | – | – | – | – | – | viability at 4 h, 100 µM [7]: 14%; Activity [8]: Toxic |
| CCc1c(O)c(=O)ccn1CCOC(=O)CCC(=O)CN.Cl | Dose-dependent effect | 115 | Non-Toxic | Dose-dependent effect | 122 | Non-Toxic | Dose-dependent effect | 124 | Metabolite_Detected | – | – | – | – | – | – | – | – | – | – | – | Drug metabolism [10]: Metabolite_Notdetected |
| CCc1c(O)c(=O)ccn1CCCCCCCCCCCCOC(=O)CCC(=O)CN.Cl | Dose-dependent effect | 2.5 | Non-Toxic | Dose-dependent effect | 5.5 | Non-Toxic | Dose-dependent effect | 12.9 | Metabolite_Detected | Metabolite_Detected | < 6 | Dose-dependent effect | Metabolite_Detected | Metabolite_Detected | 2 to 25 | Metabolite_Detected | Metabolite_Detected | Metabolite_Detected | 9.2 | Metabolite_Detected | – |
| CCc1c(O)c(=O)ccn1CCCCCCCCCCOC(=O)CCC(=O)CN.Cl | Dose-dependent effect | 2.3 | Non-Toxic | Dose-dependent effect | 3.9 | Non-Toxic | Dose-dependent effect | 8.1 | Metabolite_Detected | Metabolite_Detected | < 6 | Dose-dependent effect | Metabolite_Detected | Metabolite_Detected | 2 to 25 | Metabolite_Detected | Metabolite_Detected | Metabolite_Detected | 10.2 | Metabolite_Detected | fold change (FC) [21]: 8; fold change (FC) [22]: 8 |
| CC(O)c1c(O)c(=O)ccn1CCCCCCOC(=O)CCC(=O)CN.Cl (stereo unspecified) | Dose-dependent effect | 24.1 | Non-Toxic | Dose-dependent effect | 8.4 | Non-Toxic | Dose-dependent effect | 16.6 | – | – | – | – | – | – | – | Metabolite_Detected | – | Metabolite_Detected | – | – | fold change (FC) [23]: > 10 |
| CCc1c(O)c(=O)ccn1CCCCCCOC(=O)CCC(=O)CN.Cl | Dose-dependent effect | 5.2 | Non-Toxic | Dose-dependent effect | 8.1 | Non-Toxic | Dose-dependent effect | 13.4 | Metabolite_Detected | Metabolite_Detected | – | Dose-dependent effect | Metabolite_Detected | Metabolite_Detected | 2 to 25 | Metabolite_Detected | – | Metabolite_Detected | – | Metabolite_Detected | fold change (FC) [23]: > 15 |
| CCc1c(O)c(=O)ccn1CCCCOC(=O)CCC(=O)CN.Cl | Dose-dependent effect | 65.1 | Non-Toxic | Dose-dependent effect | 61.2 | Non-Toxic | Dose-dependent effect | 76.5 | Metabolite_Detected | – | – | Dose-dependent effect | – | – | 2 to 25 | – | – | – | – | Metabolite_Detected | – |
| CCc1c(O)c(=O)ccn1CCCCCCCCOC(=O)CCC(=O)CN.Cl.Cl | Dose-dependent effect | 3.1 | Non-Toxic | Dose-dependent effect | 4.2 | Non-Toxic | Dose-dependent effect | 10.9 | Metabolite_Detected | Metabolite_Detected | < 6 | Dose-dependent effect | Metabolite_Detected | Metabolite_Detected | 2 to 25 | Metabolite_Detected | Metabolite_Detected | Metabolite_Detected | 8 | Metabolite_Detected | fold change (FC) [21]: 6; fold change (FC) [22]: 6 |
